{"source": "ChEMBL document CHEMBL5252537", "about": "“Usnic Acid Benzylidene Analogues as Potent Mechanistic Target of Rapamycin Inhibitors for the Control of Breast Malignancies” (J Nat Prod, 2017)", "key": {"[1]": {"system": "BT-474", "assay": "Antiproliferative activity against human BT-474 cells incubated for 72 hrs by MTT assay", "format": "functional, cell-based", "details": "BT-474, 72 h", "method_in_brief": "(§1)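 Cells seeded at 5 × 10^3/well and allowed to attach overnight, then washed with PBS. Compound diluted from 10 mM DMSO stock into medium (100 ng/mL HGF added for c-Met-expressing cells), in triplicate, 72 h at 37 °C. MTT added for 4 h, formazan dissolved in DMSO, absorbance read at 570 nm. Cell numbers taken from a standard curve; IC50 calculated.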"}, "[2]": {"system": "SK-BR-3", "assay": "Antiproliferative activity against human SK-BR-3 cells incubated for 72 hrs by MTT assay", "format": "functional, cell-based", "details": "SK-BR-3, 72 h", "method_in_brief": "as §1"}, "[3]": {"system": "MCF7", "assay": "Antiproliferative activity against human MCF7 cells incubated for 72 hrs by MTT assay", "format": "functional, cell-based", "details": "MCF7, 72 h", "method_in_brief": "as §1"}, "[4]": {"system": "T47D", "assay": "Antiproliferative activity against human T47D cells incubated for 72 hrs by MTT assay", "format": "functional, cell-based", "method_in_brief": "as §1"}, "[5]": {"system": "MDA-MB-468", "assay": "Antiproliferative activity against human MDA-MB-468 cells incubated for 72 hrs by MTT assay", "format": "functional, cell-based", "details": "MDA-MB-468, 72 h", "method_in_brief": "as §1"}, "[6]": {"system": "MDA-MB-231", "assay": "Antiproliferative activity against human MDA-MB-231 cells incubated for 72 hrs by MTT assay", "format": "functional, cell-based", "details": "MDA-MB-231, 72 h", "method_in_brief": "as §1"}, "[7]": {"target": "Serine/threonine-protein kinase mTOR (Homo sapiens) (UniProt P42345)", "assay": "Inhibition of mTOR in human MDA-MB-231 cells assessed as reduction in phosphorylated 4E-BP1 level at 15 to 25 uM by Western blot analysis", "format": "cell-based", "details": "dose 15-25 µM", "method_in_brief": "(§2)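 Cells seeded at 5 × 10^5 per 100 mm dish and allowed to attach overnight. Treated with compound or DMSO for 72 h (HGF 100 ng/mL added for MDA-MB-231). Lysed in RIPA buffer with protease inhibitors. 30 μg protein run on SDS-PAGE, transferred to PVDF, blocked in 5% BSA/TBST. Primary antibodies overnight at 4 °C, HRP secondary antibodies, chemiluminescent detection.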"}, "[8]": {"target": "Serine/threonine-protein kinase mTOR (Homo sapiens) (UniProt P42345)", "assay": "Inhibition of mTOR in human MDA-MB-231 cells assessed as reduction in p-S6K level at 15 to 25 uM by Western blot analysis", "format": "cell-based", "details": "dose 15-25 µM", "method_in_brief": "as §2"}, "[9]": {"target": "Serine/threonine-protein kinase mTOR (Homo sapiens) (UniProt P42345)", "assay": "Inhibition of mTOR in human […] cells assessed as reduction in phosphorylated 4E-BP1 level at 15 to 25 uM by Western blot analysis", "format": "cell-based", "details": "MCF7, dose 15-25 µM", "method_in_brief": "as §2"}, "[10]": {"target": "Serine/threonine-protein kinase mTOR (Homo sapiens) (UniProt P42345)", "assay": "Inhibition of mTOR in human […] cells assessed as reduction in p-S6K level at 15 to 25 uM by Western blot analysis", "format": "cell-based", "details": "MCF7, dose 15-25 µM", "method_in_brief": "as §2"}, "[11]": {"system": "MDA-MB-231", "assay": "Induction of autophagy in human MDA-MB-231 cells assessed as increase in beclin-1 level by Western blotting analysis", "format": "functional, cell-based", "details": "dose 15-25 µM", "method_in_brief": "as §2"}, "[12]": {"system": "MCF7", "assay": "Induction of autophagy in human MCF7 cells assessed as increase in beclin-1 level by Western blotting analysis", "format": "functional, cell-based", "details": "dose 15-25 µM", "method_in_brief": "as §2"}, "[13]": {"system": "MDA-MB-231", "assay": "Induction of autophagy in human MDA-MB-231 cells assessed as increase in LC3 level by Western blotting analysis", "format": "functional, cell-based", "details": "dose 15-25 µM", "method_in_brief": "as §2"}, "[14]": {"system": "MCF7", "assay": "Induction of autophagy in human MCF7 cells assessed as increase in LC3 level by Western blotting analysis", "format": "functional, cell-based", "details": "dose 15-25 µM", "method_in_brief": "as §2"}, "[15]": {"target": "T1, mTORC2 (Homo sapiens) (UniProt P42345+Q6R327+Q9BVC4+Q9BPZ7)", "assay": "Inhibition of mTORC2 in human MDA-MB-231 cells assessed as reduction in Akt phosphorylation at Ser473 residue at 15 to 25 uM by Western blot analysis", "format": "cell-based", "details": "dose 15-25 µM", "method_in_brief": "as §2"}, "[16]": {"target": "T1, mTORC2 (Homo sapiens)", "assay": "Inhibition of mTORC2 in human MCF7 cells assessed as reduction in Akt phosphorylation at Ser473 residue at 15 to 25 uM by Western blot analysis", "format": "cell-based", "details": "dose 15-25 µM", "method_in_brief": "as §2"}, "[17]": {"system": "MDA-MB-231", "assay": "Antimigratory activity in human MDA-MB-231 cells assessed as inhibition of cell migration after 23 hrs by scratch wound healing assay", "format": "functional, cell-based", "method_in_brief": "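Cells seeded at 1 × 10^5/well and grown to a confluent monolayer, then scratched with a 200 μL pipet tip. Held 5 h in serum-free medium, then given medium with HGF (100 ng/mL) plus compound or DMSO. Norstictic acid (15 μM) was the positive control. Wound width photographed at 0 h and followed up to 24 h; cells MeOH-fixed. Percent migration from wound thickness versus DMSO wells; IC50 calculated.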"}, "[18]": {"system": "MDA-MB-231", "assay": "Anti-invasive activity in human MDA-MB-231 cells after 24 hrs […]", "format": "functional, cell-based", "details": "MDA-MB-231, 24 h"}}, "note": "Calls of active or inactive are those of the source. The calls are words filed in the database; no cut-off is given here."}
{"smiles": "CC(=O)C1=C(O)C=C2Oc3c(C(C)=O)c(O)c(C)c(O)c3[C@]2(C)C1=O", "note": "[(-)-USNIC ACID]", "values": [{"measurement": "IC50", "setting": "[1]", "result": 15.1, "unit": "µM"}, {"measurement": "IC50", "setting": "[2]", "result": 14.4, "unit": "µM"}, {"measurement": "IC50", "setting": "[3]", "result": 11.2, "unit": "µM"}, {"measurement": "IC50", "setting": "[4]", "result": 15.9, "unit": "µM"}, {"measurement": "IC50", "setting": "[5]", "result": 13.7, "unit": "µM"}, {"measurement": "IC50", "setting": "[6]", "result": 13.1, "unit": "µM"}, {"measurement": "inhibition", "setting": "[7]", "result": "Active"}, {"measurement": "inhibition", "setting": "[8]", "result": "Active"}, {"measurement": "inhibition", "setting": "[9]", "result": "Active"}, {"measurement": "inhibition", "setting": "[10]", "result": "Active"}, {"measurement": "Activity", "setting": "[11]", "result": "Dose-Dependent Effect"}, {"measurement": "Activity", "setting": "[12]", "result": "Dose-Dependent Effect"}, {"measurement": "Activity", "setting": "[13]", "result": "Dose-Dependent Effect"}, {"measurement": "Activity", "setting": "[14]", "result": "Dose-Dependent Effect"}, {"measurement": "inhibition", "setting": "[15]", "result": "Active"}, {"measurement": "inhibition", "setting": "[16]", "result": "Active"}, {"measurement": "Activity", "setting": "[17]", "result": "Dose-Dependent Effect"}, {"measurement": "IC50", "setting": "[17]; MDA-MB-231, 23 h", "result": 13.7, "unit": "µM"}, {"measurement": "IC50", "setting": "[18]", "result": 14.2, "unit": "µM"}]}
